Measurements reported in ChEMBL document CHEMBL1933017, “Synthesis and biological evaluation of some thiazolidinones as antimicrobial agents” (2012).
In brackets after ≈: the same amount, converted by molar mass.

Tests used:
Aspergillus fumigatus [1] = assay: Antifungal activity against Aspergillus fumigatus after 48 hrs by agar streak dilution method; format: functional
Procedure, shortened: (§1)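 Fungal MIC by agar streak dilution on Sabouraud dextrose agar, poured 4–5 mm deep. Compound from a DMSO stock (100 μg/mL) was incorporated at serial concentrations of 3.12–100 µg/mL. Plates were inoculated with about 10⁵ CFU/mL of suspension and incubated at (37 ± 1) °C for 48 h. Each value is the mean of three independent experiments.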

Candida albicans [2] = assay: Antifungal activity against Candida albicans after 48 hrs by agar streak dilution method; format: functional; procedure, shortened: as §1
Shigella flexneri [3] = assay: Antibacterial activity against Shigella flexneri at 100 ug/disc after 24 hrs by disc diffusion method; format: functional; conditions: read-out: DIZ
Procedure, shortened: (§2)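 Paper disc diffusion on autoclaved Mueller-Hinton agar poured 5 mm deep. Agar was swab-inoculated with 10⁵ CFU/mL suspension (0.5 McFarland). Discs 6.25 mm across were soaked in compound solution in DMSO (3.12–100 µg/mL) and plates incubated 24 h at (37 ± 1) °C. Read-out was inhibition zone (mm). DMSO control disc; ciprofloxacin or ketoconazole reference, 100 µg/disc. Mean of three independent experiments.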

Pseudomonas aeruginosa [4] = assay: Antibacterial activity against Pseudomonas aeruginosa […] after 24 hrs by agar streak dilution method; format: functional
Aspergillus clavatus [5] = assay: Antifungal activity against Aspergillus clavatus at 100 ug/disc after 24 hrs by disc diffusion method; format: functional; conditions: read-out: DIZ; procedure, shortened: as §2
Aspergillus clavatus [6] = assay: Antifungal activity against Aspergillus clavatus after 48 hrs by agar streak dilution method; format: functional; procedure, shortened: as §1
Klebsiella pneumoniae [7] = assay: Antibacterial activity against Klebsiella pneumoniae at 100 ug/disc after 24 hrs by disc diffusion method; format: functional; conditions: read-out: DIZ; procedure, shortened: as §2
Proteus vulgaris [8] = assay: Antibacterial activity against Proteus vulgaris at 100 ug/disc after 24 hrs by disc diffusion method; format: functional; conditions: read-out: DIZ; procedure, shortened: as §2
Proteus vulgaris [9] = assay: Antibacterial activity against Proteus vulgaris after 24 hrs by agar streak dilution method; format: functional
Procedure, shortened: (§3)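 MIC by agar streak dilution. Graded amounts of DMSO stock (100 μg/mL) were mixed into molten sterile nutrient agar and poured 4–5 mm deep. Serial concentrations spanned 3.12–100 µg/mL. Plates were inoculated with about 10⁵ CFU/mL of bacterial suspension and incubated at (37 ± 1) °C for 24 h. Each value is the mean of three independent experiments.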

Staphylococcus aureus [10] = assay: Antibacterial activity against Staphylococcus aureus at 100 ug/disc after 24 hrs by disc diffusion method; format: functional; conditions: read-out: DIZ; procedure, shortened: as §2
Pseudomonas aeruginosa [11] = assay: Antibacterial activity against Pseudomonas aeruginosa at 100 ug/disc after 24 hrs by disc diffusion method; format: functional; conditions: read-out: DIZ; procedure, shortened: as §2
Escherichia coli [12] = assay: Antibacterial activity against Escherichia coli after 24 hrs by agar streak dilution method; format: functional; procedure, shortened: as §3
Aspergillus niger [13] = assay: Antifungal activity against Aspergillus niger at 100 ug/disc after 24 hrs by disc diffusion method; format: functional; conditions: read-out: DIZ; procedure, shortened: as §2
Escherichia coli [14] = assay: Antibacterial activity against Escherichia coli at 100 ug/disc after 24 hrs by disc diffusion method; format: functional; conditions: read-out: DIZ; procedure, shortened: as §2
Aspergillus fumigatus [15] = assay: Antifungal activity against Aspergillus fumigatus at 100 ug/disc after 24 hrs by disc diffusion method; format: functional; conditions: read-out: DIZ; procedure, shortened: as §2
Salmonella typhi [16] = assay: Antibacterial activity against Salmonella Typhi at 100 ug/disc after 24 hrs by disc diffusion method; format: functional, Salmonella enterica subsp. enterica serovar Typhi; conditions: Salmonella enterica, read-out: DIZ
Procedure, shortened: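 Paper disc diffusion on Mueller-Hinton agar poured 5 mm deep; 10⁵ CFU/mL suspension (0.5 McFarland) swabbed over surface. 6.25 mm filter paper discs soaked in compound in DMSO, incubated 24 h at (37 ± 1) °C; inhibition zone diameter in mm. DMSO disc as blank; ciprofloxacin 100 µg/disc as reference. Mean of three independent experiments.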

Aspergillus niger [17] = assay: Antifungal activity against Aspergillus niger after 48 hrs by agar streak dilution method; format: functional; procedure, shortened: as §1
Salmonella typhi [18] = assay: Antibacterial activity against Salmonella Typhi after 24 hrs by agar streak dilution method; format: functional, Salmonella enterica subsp. enterica serovar Typhi; conditions: Salmonella enterica
Procedure, shortened: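 Agar streak dilution: DMSO stock (100 µg/mL) graded into molten sterile nutrient agar, poured 4–5 mm deep and solidified. Plates carry serial dilutions spanning 3.12–100 µg/mL. Applied ~10⁵ CFU/mL suspension, then incubated 24 h at (37 ± 1) °C. MIC read as the lowest inhibitory concentration; each value is the mean of three independent experiments.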

Staphylococcus aureus [19] = assay: Antibacterial activity against Staphylococcus aureus after 24 hrs by agar streak dilution method; format: functional; procedure, shortened: as §3
Candida albicans [20] = assay: Antifungal activity against Candida albicans at 100 ug/disc after 24 hrs by disc diffusion method; format: functional; conditions: read-out: DIZ; procedure, shortened: as §2
Shigella flexneri [21] = assay: Antibacterial activity against Shigella flexneri after 24 hrs by agar streak dilution method; format: functional; procedure, shortened: as §3
Klebsiella pneumoniae [22] = assay: Antibacterial activity against Klebsiella pneumoniae […] after 24 hrs by agar streak dilution method; format: functional
Bacillus cereus [23] = assay: Antibacterial activity against Bacillus cereus at 100 ug/disc after 24 hrs by disc diffusion method; format: functional; conditions: read-out: DIZ; procedure, shortened: as §2
Bacillus cereus [24] = assay: Antibacterial activity against Bacillus cereus after 24 hrs by agar streak dilution method; format: functional; procedure, shortened: as §3

Compound | MIC (Aspergillus fumigatus [1]) [µg/mL] | MIC (Candida albicans [2]) [µg/mL] | zone of inhibition at 100 µg/disc (Shigella flexneri [3]) [mm] | MIC (Pseudomonas aeruginosa [4]) [µg/mL] | zone of inhibition at 100 µg/disc (Aspergillus clavatus [5]) [mm] | MIC (Aspergillus clavatus [6]) [µg/mL] | zone of inhibition at 100 µg/disc (Klebsiella pneumoniae [7]) [mm] | zone of inhibition at 100 µg/disc (Proteus vulgaris [8]) [mm] | MIC (Proteus vulgaris [9]) [µg/mL] | zone of inhibition at 100 µg/disc (Staphylococcus aureus [10]) [mm] | zone of inhibition at 100 µg/disc (Pseudomonas aeruginosa [11]) [mm] | MIC (Escherichia coli [12]) [µg/mL] | zone of inhibition at 100 µg/disc (Aspergillus niger [13]) [mm] | zone of inhibition at 100 µg/disc (Escherichia coli [14]) [mm] | zone of inhibition at 100 µg/disc (Aspergillus fumigatus [15]) [mm] | zone of inhibition at 100 µg/disc (Salmonella typhi [16]) [mm] | MIC (Aspergillus niger [17]) [µg/mL] | MIC (Salmonella typhi [18]) [µg/mL] | MIC (Staphylococcus aureus [19]) [µg/mL] | zone of inhibition at 100 µg/disc (Candida albicans [20]) [mm] | also measured
CCN1CCN(CC2SC(c3ccccc3Br)N(c3ccc(Nc4nc(Oc5cc(=O)n(C)c6ccccc56)nc(N(C)C)n4)cc3)C2=O)CC1 (stereo unspecified) | 100 (≈ 130 µM) | 100 (≈ 130 µM) | 11 | 100 (≈ 130 µM) | 13 | 100 (≈ 130 µM) | 12 | 15 | 100 (≈ 130 µM) | < 10 | 14 | 100 (≈ 130 µM) | < 10 | < 10 | < 10 | 12 | 100 (≈ 130 µM) | 100 (≈ 130 µM) | 100 (≈ 130 µM) | < 10 | MIC (Shigella flexneri [21]): 100 µg/mL (≈ 130 µM); MIC (Klebsiella pneumoniae [22]): 100 µg/mL (≈ 130 µM); zone of inhibition at 100 µg/disc (Bacillus cereus [23]): 13 mm; MIC (Bacillus cereus [24]): 100 µg/mL (≈ 130 µM)
CCN1CCN(CC2SC(c3ccccc3C(=O)O)N(c3ccc(Nc4nc(Oc5cc(=O)n(C)c6ccccc56)nc(N(C)C)n4)cc3)C2=O)CC1 (stereo unspecified) | 100 (≈ 136 µM) | 100 (≈ 136 µM) | 15 | 100 (≈ 136 µM) | 17 | 100 (≈ 136 µM) | 16 | 12 | 100 (≈ 136 µM) | 21 | 13 | 50 (≈ 67.9 µM) | 15 | 18 | 11 | 13 | 100 (≈ 136 µM) | 100 (≈ 136 µM) | 100 (≈ 136 µM) | 17 | MIC (Shigella flexneri [21]): 100 µg/mL (≈ 136 µM); MIC (Klebsiella pneumoniae [22]): 50 µg/mL (≈ 67.9 µM); zone of inhibition at 100 µg/disc (Bacillus cereus [23]): 21 mm; MIC (Bacillus cereus [24]): 50 µg/mL (≈ 67.9 µM)
CCN1CCN(CC2SC(c3ccc(C(=O)O)cc3)N(c3ccc(Nc4nc(Oc5cc(=O)n(C)c6ccccc56)nc(N(C)C)n4)cc3)C2=O)CC1 (stereo unspecified) | 50 (≈ 67.9 µM) | 100 (≈ 136 µM) | 27 | 25 (≈ 34 µM) | 23 | 50 (≈ 67.9 µM) | 26 | 25 | 12.5 (≈ 17 µM) | 26 | 22 | 6.25 (≈ 8.49 µM) | 27 | 27 | 20 | 22 | 25 (≈ 34 µM) | 50 (≈ 67.9 µM) | 25 (≈ 34 µM) | 25 | MIC (Shigella flexneri [21]): 6.25 µg/mL (≈ 8.49 µM); MIC (Klebsiella pneumoniae [22]): 12.5 µg/mL (≈ 17 µM); zone of inhibition at 100 µg/disc (Bacillus cereus [23]): 23 mm; MIC (Bacillus cereus [24]): 12.5 µg/mL (≈ 17 µM)
CCN1CCN(CC2SC(c3ccc(OC)cc3)N(c3ccc(Nc4nc(Oc5cc(=O)n(C)c6ccccc56)nc(N(C)C)n4)cc3)C2=O)CC1 (stereo unspecified) | 12.5 (≈ 17.3 µM) | 12.5 (≈ 17.3 µM) | 26 | 12.5 (≈ 17.3 µM) | 24 | 12.5 (≈ 17.3 µM) | 25 | 21 | 50 (≈ 69.3 µM) | 28 | 25 | 6.25 (≈ 8.66 µM) | 25 | 27 | 27 | 26 | 12.5 (≈ 17.3 µM) | 6.25 (≈ 8.66 µM) | 6.25 (≈ 8.66 µM) | 26 | MIC (Shigella flexneri [21]): 6.25 µg/mL (≈ 8.66 µM); MIC (Klebsiella pneumoniae [22]): 25 µg/mL (≈ 34.6 µM); zone of inhibition at 100 µg/disc (Bacillus cereus [23]): 27 mm; MIC (Bacillus cereus [24]): 6.25 µg/mL (≈ 8.66 µM)
